Active and inactive are the calls of the source. The calls are words filed in the database; no cut-off is given here.
Columns and labels:
[1] = Vasodilatory activity in human vena saphena magna assessed as reduction in phenylephrine-induced smooth muscle contraction at 100 uM relative to baseline contraction; assay type: functional; design: scale not given: the % may be the effect or the level left
Procedure, shortened: (§1)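 Saphenous vein rings came from 37 CABG patients. They were bathed in Tyrode's solution (mM: NaCl 137, KCl 5.4, CaCl2 1.8, MgCl2 0.9, Tris HCl 10, glucose 5; pH 7.4), equilibrated 45–60 min and washed every 15 min. Rings were precontracted with 10^-4 M phenylephrine, then given cumulative test agent at 10^-7 to 10^-4 M. Isometric relaxation was recorded, as means ± SE.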

[2] = Vasodilatory activity in human vena saphena magna assessed as reduction in phenylephrine-induced smooth muscle contraction at 0.1 uM; assay type: functional; design: scale not given: the % may be the effect or the level left; procedure, shortened: as §1
[3] = Vasodilatory activity in human vena saphena magna assessed as relaxation of phenylephrine-induced smooth muscle contraction at 10^-7 to 10^-4 M; assay type: functional; procedure, shortened: as §1
[4] = Ionotropic effect in guinea pig right ventricle papillary muscles assessed as contraction force at 10^-6 M by force transduction assay relative to untreated control (reference value: 100%); assay type: functional, Cavia porcellus, Papillary muscle
[5] = Ionotropic effect in guinea pig right ventricle papillary muscles assessed as contraction force at 10^-7 M by force transduction assay relative to untreated control (reference value: 100%); assay type: functional, Cavia porcellus, Papillary muscle
[6] = Ionotropic effect in guinea pig ventricle papillary muscles assessed as lengthening of 90% repolarized cardiac action potential duration time at 10^-4 M by microelectrode technique relative to untreated control (reference value: 132 to 176 APD50 ms); assay type: functional, Cavia porcellus, Papillary muscle
[7] = Ionotropic effect in guinea pig ventricle papillary muscles assessed as lengthening of 90% repolarized cardiac action potential duration time at 10^-5 M by microelectrode technique relative to untreated control (reference value: 132 to 176 APD50 ms); assay type: functional, Cavia porcellus, Papillary muscle
[8] = Ionotropic effect in guinea pig ventricle papillary muscles assessed as lengthening of 90% repolarized cardiac action potential duration time at 10^-6 M by microelectrode technique relative to untreated control (reference value: 132 to 176 APD50 ms); assay type: functional, Cavia porcellus, Papillary muscle
[9] = Ionotropic effect in guinea pig ventricle papillary muscles assessed as lengthening of 90% repolarized cardiac action potential duration time at 10^-7 M by microelectrode technique relative to untreated control (reference value: 132 to 176 APD50 ms); assay type: functional, Cavia porcellus, Papillary muscle
[10] = Ionotropic effect in guinea pig ventricle papillary muscles assessed as lengthening of 50% repolarized cardiac action potential duration time at 10^-4 M by microelectrode technique relative to untreated control (reference value: 132 to 176 APD50 ms); assay type: functional, Cavia porcellus, Papillary muscle
[11] = Ionotropic effect in guinea pig ventricle papillary muscles assessed as lengthening of 50% repolarized cardiac action potential duration time at 10^-5 M by microelectrode technique relative to untreated control (reference value: 132 to 176 APD50 ms); assay type: functional, Cavia porcellus, Papillary muscle
[12] = Ionotropic effect in guinea pig ventricle papillary muscles assessed as lengthening of 50% repolarized cardiac action potential duration time at 10^-6 M by microelectrode technique relative to untreated control (reference value: 132 to 176 APD50 ms); assay type: functional, Cavia porcellus, Papillary muscle
[13] = Ionotropic effect in guinea pig ventricle papillary muscles assessed as lengthening of 50% repolarized cardiac action potential duration time at 10^-7 M by microelectrode technique relative to untreated control (reference value: 132 to 176 APD50 ms); assay type: functional, Cavia porcellus, Papillary muscle
[14] = Ionotropic effect in guinea pig ventricle papillary muscles assessed as lengthening of 25% repolarized cardiac action potential duration time at 10^-4 M by microelectrode technique relative to untreated control (reference value: 84 to 104 APD25 ms); assay type: functional, Cavia porcellus, Papillary muscle
[15] = Ionotropic effect in guinea pig ventricle papillary muscles assessed as lengthening of 25% repolarized cardiac action potential duration time at 10^-5 M by microelectrode technique relative to untreated control (reference value: 84 to 104 APD25 ms); assay type: functional, Cavia porcellus, Papillary muscle
[16] = Ionotropic effect in guinea pig ventricle papillary muscles assessed as lengthening of 25% repolarized cardiac action potential duration time at 10^-6 M by microelectrode technique relative to untreated control (reference value: 84 to 104 APD25 ms); assay type: functional, Cavia porcellus, Papillary muscle
[17] = Ionotropic effect in guinea pig ventricle papillary muscles assessed as lengthening of 25% repolarized cardiac action potential duration time at 10^-7 M by microelectrode technique relative to untreated control (reference value: 84 to 104 APD25 ms); assay type: functional, Cavia porcellus, Papillary muscle
[18] = Ionotropic effect in guinea pig ventricle papillary muscles assessed as lengthening of 10% repolarized cardiac action potential duration time at 10^-4 M by microelectrode technique relative to untreated control (reference value: 37 to 47 APD10 ms); assay type: functional, Cavia porcellus, Papillary muscle
[19] = Ionotropic effect in guinea pig ventricle papillary muscles assessed as lengthening of […] cardiac action potential duration time at 10^-5 M by microelectrode technique relative to untreated control (reference value: 37 to 47 […] ms); assay type: functional, Cavia porcellus, Papillary muscle
[20] = Ionotropic effect in guinea pig ventricle papillary muscles assessed as lengthening of 10% repolarized cardiac action potential duration time at 10^-6 M by microelectrode technique relative to untreated control (reference value: 37 to 47 APD10 ms); assay type: functional, Cavia porcellus, Papillary muscle
[21] = Ionotropic effect in guinea pig ventricle papillary muscles assessed as lengthening of 10% repolarized cardiac action potential duration time at 10^-7 M by microelectrode technique relative to untreated control (reference value: 37 to 47 APD10 ms); assay type: functional, Cavia porcellus, Papillary muscle
[22] = Ionotropic effect in guinea pig right ventricle papillary muscles assessed as contraction force at 10^-4 M by force transduction assay relative to untreated control (reference value: 100%); assay type: functional, Cavia porcellus, Papillary muscle
[23] = Ionotropic effect in guinea pig right ventricle papillary muscles assessed as contraction force at 10^-5 M by force transduction assay relative to untreated control (reference value: 100%); assay type: functional, Cavia porcellus, Papillary muscle

Structure (SMILES) | Activity [4] | Activity [5] | Time [6] | Time [7] | Time [8] | Time [9] | Time [10] | Time [11] | Time [12] | Time [13] | Time [14] | Time [15] | Time [16] | Time [17] | Time [18] | Time [19] | Time [20] | Time [21] | Activity [22] | Activity [23] | other results
CCOC(=O)C1=C(C)NC2=C(C(=O)OC2)C1c1ccccc1OC(F)F (stereo unspecified) |  |  |  |  |  |  |  |  |  |  |  |  |  |  |  |  |  |  |  |  | Activity [1]: 19%; Activity [2]: 50%; Activity [3]: Active
COC(=O)C1=C(C)NC(C)=C([N+](=O)[O-])C1c1ccccc1OC(F)F (stereo unspecified) | 112.6% | 114.4% | 176.7 ms | 175 ms | 178.3 ms | 178.3 ms | 148.5 ms | 147 ms | 149 ms | 144.8 ms | 109.2 ms | 110.8 ms | 110.3 ms | 101.7 ms | 53.8 ms | 55.3 ms | 54.5 ms | 51.3 ms | 111% | 108.3% | 
COC(=O)C1=C(C)NC=C([N+](=O)[O-])C1c1ccccc1OC(F)F (stereo unspecified) | 73.5% | 78.85% | 220 ms | 217 ms | 202 ms | 190 ms | 178 ms | 177 ms | 161 ms | 153 ms | 112.6 ms | 111.6 ms | 93.7 ms | 90.6 ms | 39.5 ms | 39.5 ms | 35 ms | 36 ms | 92.8% | 90.3% | 
COC(=O)C1=C(C)NC(C)=C([N+](=O)[O-])C1c1ccccc1C(F)(F)F (stereo unspecified) | 155% | 123% | 223.5 ms | 217 ms | 218.2 ms | 220 ms | 133.8 ms | 129 ms | 133.8 ms | 135.6 ms | 89 ms | 85.1 ms | 91 ms | 92.7 ms | 42.7 ms | 41 ms | 42 ms | 44.5 ms | 176% | 175% | Activity [1]: 19%; Activity [2]: 50%; Activity [3]: Active
COC(=O)C1=C(C)NC=C([N+](=O)[O-])C1c1ccccc1C(F)(F)F (stereo unspecified) | 98.5% | 101% | 184 ms | 175.5 ms | 172 ms | 171.5 ms | 156.5 ms | 149.8 ms | 140.5 ms | 138 ms | 111.3 ms | 103.2 ms | 91.4 ms | 92.5 ms | 47 ms | 44.7 ms | 38.5 ms | 40 ms | 97.8% | 103% | 
CCCOCCOC(=O)C1=C(C)NC=C([N+](=O)[O-])C1c1ccc(C(F)(F)F)cc1 (stereo unspecified) | 83.7% | 89.5% | 189.6 ms | 188 ms | 180 ms | 166.7 ms | 158.7 ms | 161.2 ms | 149.6 ms | 136.6 ms | 101 ms | 103.3 ms | 96 ms | 91 ms | 38.2 ms | 37.5 ms | 36 ms | 35 ms | 73% | 81% | 
